Variants at the floor of the assay were thinned out.
B1: tRNA (parent)
chain: GUUCCGUUGGCGUAAUGGUAACGCGUCUCCCUCCUAAGGAGAAGACUGCGGGUUCGAGUCCCGUACGGAACG

Variants of: B1
Experiment: yeast fitness relative to wild type (ratio to wild type); higher = fitter; tRNA-Arg(CCU), competitive growth, 37 C, YPD
Outline: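 Gene amplicons from the start population and from each of six end populations were read by 100-nucleotide paired-end sequencing. Those end populations came from pooled Saccharomyces cerevisiae strains carrying tRNA-Arg(CCU) gene variants at the native locus, competed in YPD at 37°C for 24 hours. Fitness relative to wild type was worked out from changes in genotype frequencies. Genotypes needed ≥ 100 starting reads, and estimates < 0.5 were set to 0.5.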
For C4U C33A A40U, the yeast fitness was 0.564. In the case of G6A A36U C49G C62U, the yeast fitness is reported as ≤ 0.5. U7C C49A G67U showed a yeast fitness of 0.59. With G51C C61G A70C the yeast fitness was 0.542. In the case of U16A C29G C30U A40U, the yeast fitness is reported as ≤ 0.5. With U2C C30A U47C A65C C66G the yeast fitness was ≤ 0.5. For C49G A70G, the yeast fitness was 0.832. For A20U A43U C55A U64A, the yeast fitness was ≤ 0.5. C4U C24G C30G C31U U35A A36U G44A G63C gave a yeast fitness of 0.654. C24U G50C gave a yeast fitness of 0.774. In the case of C4U C46A G67C, the yeast fitness is reported as ≤ 0.5. In the case of C5U A15G G58C G68A, the yeast fitness is reported as 0.51. For G23A C49U A65C, the yeast fitness was 0.523. With C11A A43G A65C the yeast fitness was 0.501. With C31A G50C the yeast fitness was 0.566. For C4U C22U C33U A42C A57G, the yeast fitness was ≤ 0.5. Work on A43U C46G yielded a yeast fitness of 0.829. With C27A G56C C66G the yeast fitness was ≤ 0.5. In the case of U7A A37U C49U C55U A57C C61U, the yeast fitness is reported as 0.934. With U7C C11U U19G C29U U32C C34G G52C A70G the yeast fitness was ≤ 0.5. For C5G C31G A57C, the yeast fitness was 0.502. For A15U C29A, the yeast fitness was 0.568. In the case of G10A A20U C27U U35C G48C C60A, the yeast fitness is reported as ≤ 0.5. With G41A A43G C60U A70C the yeast fitness was 0.542. For C5A C60A, the yeast fitness was 0.651. With C4U C5G U28C C61A the yeast fitness was ≤ 0.5. For G10C C22A C24G U53A, the yeast fitness was 0.547. C27G U54C C62U gave a yeast fitness of 0.552. With U16C C22G C27G U53C C61A G68A the yeast fitness was ≤ 0.5. C4G G50A G56A gave a yeast fitness of 0.727. For A15G U19C G51C C55U, the yeast fitness was 0.582. In the case of C27G C31G C33U, the yeast fitness is reported as ≤ 0.5. For U3A G12A U19A U64C, the yeast fitness was ≤ 0.5. Variant U8G C60G C61A has a yeast fitness of 0.597. For C5U A40C A65U, the yeast fitness was 0.643. In the case of C29G U32C C61G C66G, the yeast fitness is reported as ≤ 0.5. A57C C62U G68C gave a yeast fitness of 0.539. With C5G C11A A40U U64C the yeast fitness was 0.536. For C4A C5G C27U U53A A69U, the yeast fitness was ≤ 0.5. In the case of C11U U28C G44C U64C, the yeast fitness is reported as ≤ 0.5. In the case of C11G A14G A37G G44A, the yeast fitness is reported as ≤ 0.5. A45G U54C gave a yeast fitness of 0.774. Work on A20G A37G G38A C55U U59G yielded a yeast fitness of 0.563. A15G A36G A70C gave a yeast fitness of 0.674. For G17C G18C C30G U53A U64G, the yeast fitness was ≤ 0.5. In the case of G10C A36G G41A, the yeast fitness is reported as ≤ 0.5. In the case of C30U U53G A69U, the yeast fitness is reported as ≤ 0.5. With G17C G63C the yeast fitness was ≤ 0.5. With C30G C31G A43G G56C the yeast fitness was ≤ 0.5. For G25A G52A, the yeast fitness was 0.572. For A15G G23C G38C G52C G58A, the yeast fitness was 0.507. For C11G U19C A45U, the yeast fitness was ≤ 0.5. In the case of G23C G38C A40U G58C, the yeast fitness is reported as ≤ 0.5. In the case of G51C C62G G68A A70U, the yeast fitness is reported as ≤ 0.5. With A21G G25A G48C C62A the yeast fitness was ≤ 0.5. Variant G12A U26A C31G has a yeast fitness of 0.541. For C22G C24U A37C, the yeast fitness was ≤ 0.5. For G9A C11G C24G U32A G58C, the yeast fitness was ≤ 0.5. In the case of U28C A57G, the yeast fitness is reported as 0.896. For C11G A37C A42U, the yeast fitness was ≤ 0.5. A21C U47A G52C gave a yeast fitness of 0.662. Work on U13C U47C C62U yielded a yeast fitness of 0.715. Variant A15G G50A has a yeast fitness of 0.929. For U2G U3C G10C A69C, the yeast fitness was ≤ 0.5. In the case of C34U G56A, the yeast fitness is reported as 0.798. With A14G C29G C46U A57G C61U the yeast fitness was ≤ 0.5. A15C G39A C46U gave a yeast fitness of 0.55. In the case of C34A A40U, the yeast fitness is reported as 0.705. With C29U A37G C61G A69U the yeast fitness was ≤ 0.5. For U26A U64G A65U A69C, the yeast fitness was ≤ 0.5. With G9A C31A A42C A57G the yeast fitness was 0.522. For G41A A45U G58U C60A, the yeast fitness was 0.583. With U16A G17A C22G C61U the yeast fitness was ≤ 0.5. For A21U U32C A36G A37U U53G, the yeast fitness was ≤ 0.5. In the case of C29U C62G G68A, the yeast fitness is reported as ≤ 0.5. A15G G48A gave a yeast fitness of 0.879. For U19A C24A C31G G68C, the yeast fitness was ≤ 0.5. With A14G U16A C33A U59C the yeast fitness was ≤ 0.5. Work on G12A C24A A36U yielded a yeast fitness of 0.666. With C5A G39C C60G C62A the yeast fitness was ≤ 0.5. With C4U A20C C46U A70G the yeast fitness was ≤ 0.5. U26C C31U A43G gave a yeast fitness of 1.12. In the case of U19A A43C A69U, the yeast fitness is reported as 0.56. With C34G G63A G67A the yeast fitness was ≤ 0.5. In the case of U3G A14G C62G A69G, the yeast fitness is reported as ≤ 0.5. G39C G58C gave a yeast fitness of 0.83. Variant U8C C66G has a yeast fitness of 0.75. In the case of U7A C29G C34G A36G U54C A57G, the yeast fitness is reported as ≤ 0.5. With C4A C11U C30U G39C C55G the yeast fitness was ≤ 0.5. Variant C5A G17C C27G has a yeast fitness of 0.57. G25A C31A gave a yeast fitness of 0.671. For C11G U13G G23C C34U U59C C66U, the yeast fitness was ≤ 0.5. Work on C11U U19A A43U A65U yielded a yeast fitness of 0.53. In the case of A45U C55U C62A, the yeast fitness is reported as ≤ 0.5. With A14U A21G G39C A45G G63C the yeast fitness was ≤ 0.5. For U7A C30A G51A, the yeast fitness was ≤ 0.5. With G18A C62G G68C the yeast fitness was ≤ 0.5. For C22G G39C U59G C66U, the yeast fitness was 0.504. With G23C G68A A69U the yeast fitness was ≤ 0.5. Variant U3G U53G has a yeast fitness of 0.587. G50A A69C showed a yeast fitness of 0.74. With C5U C34A G56A the yeast fitness was ≤ 0.5. With C4A C5A U28G C31G U47C A57U A70G the yeast fitness was ≤ 0.5. A65U gave a yeast fitness of 0.993. In the case of U26C G68A, the yeast fitness is reported as 0.863. With U7C C24G A65C the yeast fitness was ≤ 0.5. U16C G56A G68A showed a yeast fitness of 0.69. For C29U C46G G51A, the yeast fitness was 0.543. With C30A A37C the yeast fitness was 0.772. In the case of G17U U35C A37U A57C, the yeast fitness is reported as ≤ 0.5. With U35G A57C A70C the yeast fitness was ≤ 0.5. Variant U13A C49U has a yeast fitness of 1.02. With C4U A36C G63A the yeast fitness was 0.536. For A21U A43G G44C, the yeast fitness was ≤ 0.5. In the case of C27A C61G G67A, the yeast fitness is reported as ≤ 0.5. In the case of U16C C31U C33A C34G U35A G52A G67A, the yeast fitness is reported as ≤ 0.5. With G9A C24A C55A the yeast fitness was ≤ 0.5. For U28A C34U A57G C66U, the yeast fitness was ≤ 0.5. A15G U54G C55U gave a yeast fitness of 0.561. For C11A C49U G68A, the yeast fitness was ≤ 0.5. In the case of A15U A20C U26A C30G U35A G38C U64A, the yeast fitness is reported as ≤ 0.5. A20U U64G showed a yeast fitness of 0.725. In the case of A36G A57G, the yeast fitness is reported as 0.985. With C22G C27G C30A U32G C55G the yeast fitness was ≤ 0.5. C4U C34G G52U showed a yeast fitness of 0.62. For U2C U32A A65G, the yeast fitness was ≤ 0.5. A36U A40U C60A gave a yeast fitness of 0.713. In the case of C5U A21U A37C C61A A65C, the yeast fitness is reported as ≤ 0.5. With U2A C11A C46U C49U the yeast fitness was ≤ 0.5. Variant U3C C5A has a yeast fitness of 0.89. In the case of C4U C5G C29G C31G A37C G63A, the yeast fitness is reported as 0.542. In the case of C49A C61U C62A G67C, the yeast fitness is reported as ≤ 0.5. For G12A C31U C61G, the yeast fitness was 0.543. With A43U G68A the yeast fitness was 0.669. With C5G A45C U64G the yeast fitness was ≤ 0.5. With C11U U19G C27U C29G the yeast fitness was ≤ 0.5. In the case of U8C C29A A65C C66G, the yeast fitness is reported as ≤ 0.5. With U7G A20U C46G the yeast fitness was 0.562. In the case of U26C A37U A45U G63A, the yeast fitness is reported as ≤ 0.5. With U2A U3C G18C A69U the yeast fitness was ≤ 0.5. With U3C C27G C49A the yeast fitness was ≤ 0.5. With C22A G51C G68C the yeast fitness was ≤ 0.5. C27U C46U A69C showed a yeast fitness of 0.776. G41A A42C showed a yeast fitness of 0.726. For A15U U32A G44A A65C, the yeast fitness was ≤ 0.5. Variant G9A A40C A69U has a yeast fitness of 0.722. For A20U C24U A43G U59A, the yeast fitness was ≤ 0.5. For U2A G9A C11U G51C C55U A69C A70U, the yeast fitness was ≤ 0.5. In the case of U2G U7C A69U, the yeast fitness is reported as ≤ 0.5. For C5A U19A G38C, the yeast fitness was ≤ 0.5. With C11G U47A C61G the yeast fitness was ≤ 0.5. In the case of C11G U13G C33G G41A G63A A69C, the yeast fitness is reported as ≤ 0.5. For C5A U16C C30A A45U G50C G63A, the yeast fitness was ≤ 0.5. With G51A C61A G68C the yeast fitness was ≤ 0.5. In the case of A21C U28G C33U C34U A43U G50A A69C, the yeast fitness is reported as ≤ 0.5. With C4G U32C the yeast fitness was 0.944. U28C C33G C66A showed a yeast fitness of 0.616. For U2C U32G, the yeast fitness was 0.674. Variant U26C U35C A37G has a yeast fitness of 0.528. With A14U A20C G23A C46A U64C the yeast fitness was ≤ 0.5. In the case of U2A C5A C31A A43G A45C, the yeast fitness is reported as ≤ 0.5. C30A U47C G58A A69U gave a yeast fitness of 0.563. In the case of U7G A15G C33G, the yeast fitness is reported as ≤ 0.5. For A14U C27U A69G, the yeast fitness was ≤ 0.5. With A14G G17C G39A A69C the yeast fitness was ≤ 0.5. For U28A C66U, the yeast fitness was 0.796. In the case of G9A G23C U59A, the yeast fitness is reported as ≤ 0.5.

Reference: the RNAGym collection of RNA variant scans (doi:10.1126/science.aae0568)
